Screening results as filed in PubChem BioAssay.
Ecoli rRNA inh – reduced GFP signal of wild-type E. coli, primary screen, bacterial rRNA inhibitor project, GFP/RFP fluorescence, OD600, single point | E. coli WT GFP vs humanized-ribosome RFP mutants, 24 h; stronger effect = lower value; DMSO median 0, no signal -100 | GFP signal change (wild-type ribosome), % (test concentration not listed) | actives 1.6% (n = 350,000);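 active = significant combined selectivity score with lowered wild-type GFP, culture density cut under 30%, mutant RFP and density less affected; inactive = any of these conditions unmet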
ERAP1 inh – human ERAP1 aminopeptidase inhibitors, primary screen, biochemical, single point, plate reader | recombinant ERAP1, Leu-AMC fluorescence, 60 min | inhibition, % at 10.7 µM | actives 0.15% (n = 340,000);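 active = mean replicate inhibition of at least 30%, or all replicates individually reaching that 30% level; inactive = mean below 30% and not every replicate reaching it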;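 note: 0% = neutral control wells and 100% = L-leucinethiol positive control wells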
S100A4 inh HTS – inhibitors of S100A4-myosin IIA peptide binding, primary screen, biochemical, fluorescence polarization, TAMRA-MyoIIA peptide; inhibition, % at 10.7 µM; actives 0.14% (n = 360,000); Protein S100-A4 (Homo sapiens), P26447; AID 652163, 2013;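 active = mean inhibition of at least 70% across replicates, with every replicate also reaching that level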
Target sequence (P26447 whole entry, looked up): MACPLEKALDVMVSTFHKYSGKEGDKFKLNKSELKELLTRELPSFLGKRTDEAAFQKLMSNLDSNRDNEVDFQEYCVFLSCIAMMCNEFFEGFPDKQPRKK
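Material: S100A4 monomer protein | Medium: HEPES pH 7.2 with CaCl2, KCl, NaCl, DTT, Triton | Reagent: Labelled myosin peptide probe, 5 nM | Doses: One dose per compound | Times: 5 min incubation before reading | Benchmarks: Neutral control DMSO, positive control TFP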
PGC1a acetyl inh – inhibitors of PGC1a acetylation signal, primary screen, cell-based, U2OS, AlphaScreen, inhibitor mode. AlphaScreen anti-acetyl-lysine; with virally co-expressed GCN5 acetyltransferase. inhibition, % at 15.6 µM. actives 0.17% (n = 350,000);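 active = every replicate shows inhibition of at least 40%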;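 note: 0% = neutral control wells and 100% = positive control wells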
Casp6 inh – human caspase-6 inhibitors, primary screen, biochemical, VEID-R110 fluorescence, single point, set 2 | P55212 | purified caspase-6, Z-VEID-R110 cleavage fluorescence | inhibition, % at 12.5 µM | actives 0.53% (n = 350,000) | AID 686996, 2013;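 active = mean inhibition across replicates at least about 35%, with every replicate also reaching that limit, limit read from the data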;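 note: 0% = median of neutral control wells and 100% = no fluorescence left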
Target sequence (P55212 24-179 limits assumed): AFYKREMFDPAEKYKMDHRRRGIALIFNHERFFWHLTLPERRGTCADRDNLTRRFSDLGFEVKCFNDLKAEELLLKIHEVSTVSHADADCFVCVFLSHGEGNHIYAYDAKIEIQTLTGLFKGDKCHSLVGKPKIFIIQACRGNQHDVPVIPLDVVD
Target sequence (P55212 194-293 limits assumed): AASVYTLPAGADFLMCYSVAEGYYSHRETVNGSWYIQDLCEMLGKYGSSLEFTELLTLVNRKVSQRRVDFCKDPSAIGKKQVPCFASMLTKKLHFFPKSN
ARNT TACC3 PPI – disruptors of ARNT/TACC3 protein interaction, primary screen, biochemical, AlphaScreen, single concentration. Transforming acidic coiled-coil-containing protein 3 (Homo sapiens), Q9Y6A5. AlphaScreen His-ARNT PAS-B/GST-TACC3 binding, luminescence; TACC3 fragment carries E629A point mutation. inhibition, % at 9.99 µM. actives 0.66% (n = 390,000). AID 623870, 2012;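 active = mean inhibition of replicates at least 50% and at least half of replicates each reaching 50%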;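 note: 0% = complete ARNT plus TACC3 wells and 100% = ARNT alone without TACC3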
Numbers without * were called inactive; ? = inconclusive; . = no result shown. A selection: hits, their analogues and other compounds. The true share with any hit is near 2.4%.

SMILES | Ecoli rRNA inh | ERAP1 inh | S100A4 inh HTS | PGC1a acetyl inh | Casp6 inh | ARNT TACC3 PPI
COc1cccc(C#Cc2cnc3c(c2)C(=O)N([C@@H](C)CO)C[C@@H](C)[C@@H](CN(C)C(=O)C2CC2)O3)c1 | -3 | 1 | 2 | 2 | 0 | -5
O=C1C2CC=C(Cl)CC2C(=O)N1CCc1c[nH]c2ccccc12 (stereo unspecified) | -26* | 1 | -2 | -7 | 4 | 4
Cc1cccc(Nc2nnc(-c3ccc(N4CCOCC4)c([N+](=O)[O-])c3)c3ccccc23)c1 | -32* | 10 | 3 | -50 | 1 | .
O=C1/C(=C/c2cccc(Cl)c2)SC(=S)N1CCC(=O)N1CCCCC1CCO (stereo unspecified) | -22* | -4 | -1 | . | 2 | 4
C[C@H](CO)N1C[C@H](C)[C@@H](CN(C)C(=O)C2CC2)Oc2cc(-c3ccc(F)cc3)ccc2S1(=O)=O | -6 | . | . | 5 | . | .
C[C@H]1CCCCO[C@H](CN(C)S(=O)(=O)c2cn(C)cn2)[C@@H](C)CN([C@@H](C)CO)C(=O)c2cc(NC(=O)Nc3ccc4c(c3)OCO4)ccc2O1 | -2 | -1 | 1 | 0 | 1 | 12
COC(=O)[C@@H]1[C@@H](CO)[C@@H]2Cn3c(cccc3=O)[C@@H]2N1C(=O)C1CCC1 | 3 | -1 | 9 | . | 10 | -10
O=[N+]([O-])c1cnc(Nc2ccccc2)nc1Nc1ccccc1 | -3 | -2 | -5 | . | 1 | 12
S=C(NCCCN1CCOCC1)NCCCN1CCOCC1 | 22 | 1 | -21 | 1 | -19 | 1
COc1ccccc1Nc1cc(C(=O)NCc2cccnc2)c2ccccc2n1 | -9 | -1 | 24 | 0 | 1 | 9
Cc1[nH]n(-c2ccccc2)c(=O)c1C=NCc1ccncc1 | 14 | -1 | 2 | -4 | -3 | 20*
Cc1onc(-c2c(F)cccc2Cl)c1C(=O)Nc1ccccc1N1CCOCC1 | -28* | 6 | 0 | . | -2 | 4
Cc1noc(C)c1S(=O)(=O)Nc1ccc2c(c1)C(=O)N([C@@H](C)CO)C[C@@H](C)[C@@H](CN(C)C(=O)C1CCCCC1)OCCCC[C@@H](C)O2 | -1 | -1 | -3 | -15 | -3 | 13
C[C@@H]1CN([C@H](C)CO)S(=O)(=O)c2ccc(-c3ccccc3F)cc2O[C@H]1CN(C)Cc1cncnc1 | -8 | -3 | -5 | -5 | 0 | 2
CCN(CC)CCN(C(=O)c1ccc2c(c1)OCCO2)c1nc2cc(C)cc(C)c2s1 | -21* | 2 | -3 | -2 | 1 | -3
O=C1NN(c2ccc(Cl)c(Cl)c2)C(=O)/C1=C/c1ccc(-c2ccccc2C(=O)O)o1 | 18 | 1 | -4 | -4 | 37* | 23
CCN(CC)S(=O)(=O)c1cccc(-c2n[nH]c(=S)n2/N=C/c2ccc(OC(F)F)cc2)c1 | -18* | 4 | -1 | . | -3 | 11
O=C(CSc1nc2ccc([N+](=O)[O-])cc2[nH]1)NCCc1ccccc1 | -28* | -4 | -2 | -5 | 3 | 3
CCC(=O)N1CC(=O)N2[C@H](CO)[C@H](c3ccc(C#CC4CCCC4)cc3)[C@H]2C1 | 6 | 1 | 136* | -14 | 1 | .
CCOC(=O)C1(CCc2ccccc2)CCN(C(=O)CCn2cncn2)CC1 | 0 | -3 | 2 | 6 | 0 | 6
O=C1C2=C(c3ccccc31)[N+](=O)C1CCCCC1N2[O-] (stereo unspecified) | . | . | . | 1 | . | 17
C[C@@H](NC(=O)C[C@H]1C[C@@H]2c3cc(NC(=O)NC4CCCC4)ccc3O[C@@H]2[C@H](CO)O1)c1ccccc1 | -2 | -4 | -14 | -1 | -1 | -9
CS(=O)(=O)c1cccc(NC(=O)C2CC2)c1 | 3 | 5 | 4 | . | 0 | -11
CC(C)(C)c1ccc(/C=N/N2C(=O)CSC2=S)cc1 | -6 | 2 | -33 | -4 | 3 | 9
Cc1ccc(S(=O)(=O)N(C)C[C@H]2OCCCC[C@@H](C)Oc3ccc(NS(=O)(=O)c4c(C)noc4C)cc3C(=O)N([C@@H](C)CO)C[C@H]2C)cc1 | 2 | -3 | 94* | -2 | -3 | 1
SMILES | Ecoli rRNA inh | ERAP1 inh | S100A4 inh HTS | PGC1a acetyl inh | Casp6 inh | ARNT TACC3 PPI
NC(=S)N=Nc1c(O)cc(O)c2[nH]c(=O)ccc12 | 11 | 52* | -3 | 3 | 93* | 64*
COc1ccccc1-c1cccc(-c2nc(C(=O)Nc3nccs3)cc3c2[C@@H](CCO)N(C(=O)CC2CC2)C3)c1 | -2 | 45* | ? | . | 10 | .
CN1CCN(C(=O)C[C@H]2CC[C@@H]3[C@H](COC[C@@H](O)CN3C(=O)Nc3ccc(Cl)cc3)O2)CC1 | -27* | 0 | 3 | 1 | 1 | 19
CN(Cc1c(C(=O)N/N=C/c2ccccc2)nnn1-c1nonc1N)c1ccccc1 | -27* | -2 | -1 | . | 5 | 0
C[C@@H]1CCCCO[C@@H](CN(C)Cc2ccc3c(c2)OCO3)[C@H](C)CN([C@@H](C)CO)C(=O)c2cc(NS(=O)(=O)c3ccccc3)ccc2O1 | 4 | -5 | 1 | 2 | 2 | -2
CCOC(=O)Nc1ccc2nc3n(c(=O)c2c1)CCCCC3 | 9 | 3 | 8 | 10 | -1 | -5
O=[N+]([O-])c1cccc(N=Nc2ccc(O)cc2O)c1 | -21* | -2 | -1 | -18 | 5 | 13
N/C(=N\OC(=O)CCCOc1ccccc1)c1ccc([N+](=O)[O-])cc1 | 16 | 2 | 3 | 90* | -1 | 1
Cn1c(=O)[nH]c(=O)c2c1nc(CN1CCOCC1)n2Cc1ccccc1 | 12 | 4 | -2 | 4 | 51* | 23
COCCCNC(=S)Nc1cc(C)c(C)cc1C | . | -2 | 0 | 75* | -4 | 2
Cc1ccccc1N=C(NO)c1nonc1N | -29* | -1 | 6 | -8 | 2 | -6
CCOc1cc(/C=N/Nc2ccc(S(=O)(=O)Nc3ccccc3C(=O)O)cc2[N+](=O)[O-])cc(Cl)c1O | -8.1* | -61 | -13 | . | 24 | .
O=[N+]([O-])c1ccc(O)c(/C=N/NC(=S)Nc2ccc(Cl)cc2Cl)c1 | -15 | 0 | -1 | 5 | 13 | 12
O=C(CCc1ccc(O)c(O)c1)NNC(=S)Nc1ccc(Br)cc1Cl | -24* | 2 | -2 | 0 | 28 | .
COC(=O)[C@H](Cc1ccccc1)NC(=O)N1CCN(c2ccc(F)cc2)CC1 | -20* | -3 | -1 | -5 | 3 | -4
COc1ccc2cc(CN(Cc3cccs3)Cc3nnnn3Cc3ccccc3)c(=O)[nH]c2c1 | . | . | . | 1 | . | 2
